A selection: hits, their analogues and other compounds. The true share with any hit is near 1.6%.
Hep lipid drop: inhibitors of hepatocyte lipid droplet formation, primary screen, imaging, high-throughput imaging, BODIPY stain. 240,000 compounds, 0.4% hits. AML12 mouse hepatocytes, oleate lipid droplets. AID 1656, 2009. inhibition, % at 6.5 µM;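 active = lipid droplet intensity inhibited by at least 50%, with more than 500 cells counted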
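Assay system: AML12 hepatocytes (mouse) / Also added: 100 µM oleic acid challenge / Times: overnight treatment with compound plus oleate / Detection: high-content imaging of BODIPY-stained droplets and DAPI nuclei / Evaluation: % inhibition of lipid droplet signal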
SR-BI uptake up: activators of SR-BI mediated DiI-HDL uptake, primary screen, ldlA[mSR-BI] CHO cells, DiI fluorescence; 320,000 compounds, 0.096% hits; activation, % at 12.5 µM; AID 504775, 2011; 3 h; 100 = double the neutral-control signal;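 active = mean replicate activation of at least 60% and every replicate at or above 60%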
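material = CHO ldlA[mSR-BI] cells | medium = Ham's F12 with 0.5% BSA, HEPES 25 mM, pH 7.4 | reagent = fluorescent DiI-HDL, 10 µg/mL final | compound dosing = single-point compound dose | incubation = 3 h, 37 °C | measured by = bottom-read fluorescence, 550/595 nm | measure = HDL uptake via cellular fluorescence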
TLR4-MyD88 BLA: inhibitors of TLR4-MyD88 association in cells, primary screen, cell-based, HeLa CL3-4, BLA complementation, FRET ratio. Toll-like receptor 4 (Homo sapiens) + Myeloid differentiation primary response protein …. HeLa CL3-4 TLR4/MyD88 BLA complementation. inhibition, % at 8.4 µM. 200,000 compounds, 0.18% hits; in the data active = inhibition above about 25%
SR-BI DiI inh: inhibitors of SR-BI mediated HDL lipid uptake, primary screen, ldlA[mSR-BI] cells, fluorescence, single point. Scavenger receptor class B member 1 (Mus musculus), Q61009. inhibition, % at 12.5 µM. 320,000 compounds, 0.96% hits. ldlA[mSR-BI] CHO cells, DiI-HDL uptake fluorescence, 3 h. AID 488896, 2010;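 active = mean replicate inhibition of at least 70% and a set share of replicates each scoring 70 or more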
NOD2 RIPK2 PPI: NOD2-RIPK2 binding disruptors in cells, primary screen, fluorescence, CHO cells, BLA complementation; AID 624267, 2012; Receptor-interacting serine/threonine-protein kinase 2 (Homo sapiens), O43353; inhibition, % at 4.98 µM; 360,000 compounds, 0.38% hits; CCF4 ratio; in the data active = inhibition above about 21%
TLR9-MyD88 block: inhibitors of TLR9-MyD88 association in cells, primary screen, cell-based, CHO, BLA complementation, fluorescence. Toll-like receptor 9 (Homo sapiens) + Myeloid differentiation primary response protein …. CCF4 FRET ratio. inhibition, % at 4.98 µM. 340,000 compounds, 0.21% hits. AID 504734, 2011;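 active = inhibition above the mean over all tested compounds plus 3 SD, cut at about 21% in these data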
Of the large screens only hits and unclear results are named; the others gave an inactive call.

CCOC(=O)N1CCC(NC(=O)c2ccc3c(c2)N(C)C(=O)/C(=C/c2cccc(OC)c2)S3)CC1	SR-BI DiI inh 75 (no result: TLR4-MyD88 BLA)
Cc1ccc(NC(=O)c2ccccc2OCC(=O)c2ccccc2)cc1	SR-BI DiI inh 78
COc1cc(/C=C(\C#N)c2nc3ccccc3[nH]2)ccc1Oc1ccc([N+](=O)[O-])cn1	SR-BI DiI inh 73.9 (no result: Hep lipid drop)
CCC(=O)N1CCc2cc(Br)cc(S(=O)(=O)N3CCC(C(=O)NC(C)C)CC3)c21	none (no result: Hep lipid drop, TLR4-MyD88 BLA)
CCN(CC)S(=O)(=O)c1cc(NC(=O)c2ccc3c(c2)NC(=O)C(C)S3)ccc1C (stereo unspecified)	none (no result: Hep lipid drop, TLR4-MyD88 BLA)
CCOC(=O)c1c(NC(C)=O)sc2c(OCC(O)CN(CC)CC)c(Br)ccc12 (stereo unspecified)	SR-BI DiI inh 82.7
O=C(N/N=C\c1cc(Br)ccc1O)c1ccc(S(=O)(=O)N2CCCCC2)cc1	SR-BI DiI inh 137
Cc1nc(N2CCCCC2C)c2c(C)c(C(=O)Nc3cccc(C(F)(F)F)c3)sc2n1 (stereo unspecified)	SR-BI DiI inh 74
Cc1ccc(NC(=O)c2cc(=O)c3ccccc3o2)cc1S(=O)(=O)N1CCCCC1	SR-BI DiI inh 80.3
N#CCCN(C(=O)COC(=O)CCc1ccccc1)c1ccccc1	none (no result: TLR4-MyD88 BLA)
COc1ccccc1OCc1nnc(SCC(=O)Nc2ccc(C)cc2)n1C	none (no result: Hep lipid drop)
O=C1N(Cc2ccccc2)c2ccc(Cl)cc2C12OCCO2	none (no result: TLR4-MyD88 BLA)
O=C(NCc1cccc(C(F)(F)F)c1)c1ccc2sc(C3=C[C@@H](O)[C@@H](O)[C@@H](CO)O3)nc2c1	none (no result: Hep lipid drop, SR-BI uptake up, TLR4-MyD88 BLA, SR-BI DiI inh, TLR9-MyD88 block)
O=C(COC(=O)/C=C/c1ccco1)NCc1ccc(Cl)cc1Cl	none (no result: Hep lipid drop, TLR4-MyD88 BLA)
COc1ccc(/C=N\NC(=O)c2cc(O)c(O)c(O)c2)cc1COc1ccc(C(=O)OCC(C)C)cc1	SR-BI DiI inh 79 (no result: TLR4-MyD88 BLA)
COCCCN1C(=O)c2[nH]nc(-c3ccccc3O)c2C1c1cccc(Cl)c1 (stereo unspecified)	none (no result: Hep lipid drop)
CCOC(=O)c1c(C)[nH]c(C)c1S(=O)(=O)N1CCCCC1	none (no result: TLR4-MyD88 BLA)
CCOc1ccc2ccccc2c1/C=N\NC(=O)OC	none
Cc1cc(/C=N/NC(=O)c2ccncc2)c(C)n1-c1cccc(C(F)(F)F)c1	SR-BI DiI inh 74 (no result: TLR4-MyD88 BLA)
COc1cc([N+](=O)[O-])cc(/C=N/NC(=O)c2cc(-c3ccccc3)nc3ccccc23)c1O	SR-BI DiI inh 117 (no result: TLR4-MyD88 BLA)
COc1ccc(-c2nc(CS(=O)(=O)CC(=O)NCCc3ccc(C)cc3)c(C)o2)cc1	SR-BI DiI inh 99 (no result: SR-BI uptake up, TLR4-MyD88 BLA)
CC(=O)NCCCC(=O)NNC1CC(=O)N(c2cccc(Cl)c2)C1=O (stereo unspecified)	none (no result: SR-BI uptake up, TLR4-MyD88 BLA, SR-BI DiI inh, TLR9-MyD88 block)
COCCOc1ccc(C(F)(F)F)cc1NC(=O)COC(=O)Cc1c[nH]c2ccccc12	none (no result: Hep lipid drop, TLR4-MyD88 BLA)
C=C(C)CNC(=S)N/N=C1\CCCCc2ccccc21	none
CC1=NN(C(=O)c2csc(C)c2)C(O)(C(F)(F)F)C1 (stereo unspecified)	none
COc1ccc(-c2nc3c(c(=O)[nH]c(=O)n3Cc3ccccc3)n2CCO)cc1	none (no result: TLR4-MyD88 BLA)
C=CCCC(=O)Nc1ccc(Br)cn1	SR-BI DiI inh 89
CC12CCC(C(=O)N(CSC(=S)N/N=C\c3ccccc3O)C1=O)C2(C)C (stereo unspecified)	SR-BI DiI inh 104.2
CCC1CN(C(=O)N2CCC(C(=O)NCc3ccccc3OC)CC2)c2ccccc2O1 (stereo unspecified)	none (no result: TLR4-MyD88 BLA)
O=[N+]([O-])c1ccc(N/N=C/c2ccc(O)c(O)c2O)c(S(=O)(=O)N2CCOCC2)c1	SR-BI DiI inh 108
O=C(NCc1cccc(C(F)(F)F)c1)c1csc([C@@H]2C[C@H](O)[C@@H](CO)O2)n1	none (no result: Hep lipid drop, SR-BI uptake up, TLR4-MyD88 BLA, SR-BI DiI inh, TLR9-MyD88 block)
COc1ccc(-c2nc3c(c4nnc(SC(C)C(=O)Nc5ccccc5)n24)COC(C)(C)C3)cc1 (stereo unspecified)	Hep lipid drop 66
CC(C)CC(=O)Nc1c2c(nn1-c1ccc(F)cc1)CS(=O)(=O)C2	none (no result: TLR4-MyD88 BLA)

High-throughput results: PubChem BioAssay, several laboratories
